Consider one compound from ChEMBL document CHEMBL5678799 (Biochem J, 2009).

Data set [1] has as its target Phosphorylase b kinase gamma catalytic chain, skeletal muscle/heart isoform (Homo sapiens) (UniProt Q16816). Briefly: Inhibition of recombinant human N-terminal GST-tagged PHKgamma1 (2 to 297 residues) expressed in Escherichia coli assessed as remaining activity at 1 uM using phosphorylase b peptide as substrate incubated for 30 mins in presence of [gamma-33P]ATP by filter binding method relative to control. The essentials: (§1)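 Incubation was 30 min at room temperature (21 °C) under conditions linear with time and enzyme amount. Activity is reported as percent of control lacking compound, triplicate mean ± S.D.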

Data set [2] relates to Ribosomal protein S6 kinase beta-1 (Homo sapiens), P23443 [T412E]. Briefly: Inhibition of recombinant human His6-tagged S6K1 T412E mutant (1 to 421 residues) expressed in baculovirus infected Sf21 cells assessed as remaining activity at 10 uM using KKRNRTLTV as substrate incubated for 30 mins in presence of [gamma-33P]ATP by filter binding method relative to control. The essentials: (§2)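 Incubations ran robotically for 30 min at room temperature (21 °C) under linear conditions. Results are percent activity remaining versus controls without compound, as the mean of triplicates ± S.D.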

Data set [3] deals with Mitogen-activated protein kinase 14 (Homo sapiens) (UniProt Q16539). Briefly: Inhibition of recombinant human N-terminal GST-tagged P38alpha (1 to 360 residues) expressed in Escherichia coli assessed as remaining activity at 10 uM using MBP as substrate incubated for 30 mins in presence of [gamma-33P]ATP by filter binding method relative to control. An outline of the steps: as §1

For data set [4], the target named is MAP kinase-interacting serine/threonine-protein kinase 2 (Homo sapiens) (UniProt Q9HBH9). As to the kind of experiment: Inhibition of recombinant human N-terminal GST/C-terminal His6-tagged MNK2alpha (2 to 465 residues) expressed in Escherichia coli assessed as remaining activity at 1 uM using eIF4E as substrate incubated for 30 mins in presence of [gamma-33P]ATP by filter binding method relative to control.

The target in data set [5] is MAP kinase-interacting serine/threonine-protein kinase 1 (Homo sapiens) (UniProt Q9BUB5). Briefly: Inhibition of recombinant human N-terminal GST-tagged C-terminal His6-tagged MNK1 (2 to 424 residues) expressed in Escherichia coli assessed as remaining activity at 10 uM using eIF4E as substrate incubated for 30 mins in presence of [gamma-33P]ATP by filter binding method relative to control.

Data set [6] has as its target Tyrosine-protein kinase CSK (Homo sapiens) (UniProt P41240). As to the kind of experiment: Inhibition of recombinant human N-terminal GST-tagged CSK (1 to 450 residues) expressed in Escherichia coli assessed as remaining activity at 1 uM Cdc2 peptide as substrate incubated for 30 mins in presence of [gamma-33P]ATP by filter binding method relative to control. The essentials:
as §2

The target of data set [7] is Serine/threonine-protein kinase pim-2 (Homo sapiens) (UniProt Q9P1W9). Briefly: Inhibition of recombinant human N-terminal GST-tagged PIM2 (2 to 334 residues) expressed in Escherichia coli assessed as remaining activity at 1 uM using RSRHSSYPAGT as substrate incubated for 30 mins in presence of [gamma-33P]ATP by filter binding method relative to control. The essentials:
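Radiometric kinase panel run robotically at room temperature (21 °C) for 30 min, linear in time and enzyme. […] Activity is expressed as percent of control without compound, from triplicate determinations ± S.D.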

The target of data set [8] is Serine/threonine-protein kinase 3 (Homo sapiens) (UniProt Q13188). As to the kind of experiment: Inhibition of recombinant human N-terminal GST-tagged MST2 (2 to 491 residues) expressed in baculovirus infected Sf21 cells assessed as remaining activity at 1 uM using MBP as substrate incubated for 30 mins in presence of [gamma-33P]ATP by filter binding method relative to control. An outline of the steps: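 Panel assays were run for 30 min at 21 °C, within the linear range for time and enzyme. […] Results are percent activity remaining relative to compound-free control, averaged from triplicate ± S.D.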

For data set [9], the system named is MEF. Briefly: Induction of cell cycle arrest in MEF cells assessed as accumulation at S phase at 3 uM incubated for 1 to 3 days by propidium iodide staining based flow cytometric analysis (reference value: 61.5 +/- 0.78%). The following applies: mouse, time 1-3 day. It is filed as toxicity. Background: A flow cytometer gives signals particle by particle.
For data set [10], the target named is MAP kinase-activated protein kinase 5 (Homo sapiens) (UniProt Q8IW41). Briefly: Inhibition of recombinant human His6-tagged PRAK (1 to 471 residues) expressed in baculovirus infected Sf21 cells assessed as remaining activity at 1 uM using phosphorylase b peptide as substrate incubated for 30 mins in presence of [gamma-33P]ATP by filter binding method relative to control. An outline of the steps:
(§3)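 Robotic radiometric panel assay, 30 min at room temperature (21 °C), with 10 mM magnesium acetate. […] Compound at 1 or 10 µM. Residual activity expressed relative to compound-free control; triplicate average ± S.D.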

The target of data set [11] is Tyrosine-protein kinase Yes (Homo sapiens) (UniProt P07947). Briefly: Inhibition of recombinant human N-terminal His6-tagged YES1 (1 to 543 residues) expressed in baculovirus infected Sf21 cells assessed as remaining activity at 1 uM using Poly(Glu,Tyr) as substrate incubated for 30 mins in presence of [gamma-33P]ATP by filter binding assay relative to control. An outline of the steps: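 Radiometric panel assay run robotically at 21 °C for 30 min, linear in time and enzyme. […] Activity is expressed as percentage of the compound-omitted control, averaged from triplicates ± S.D.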

Data set [12] has as its system MEF. As to the kind of experiment: Induction of cell cycle arrest in mLST8 knockout MEF cells assessed as accumulation at S phase at 3 uM incubated for 1 to 3 days by propidium iodide staining based flow cytometric analysis (reference value: 59.7 +/- 0.49%). It is filed as toxicity. Particulars: mouse, time 1-3 day.
The target of data set [13] is MAP kinase-interacting serine/threonine-protein kinase 2 (Homo sapiens) (UniProt Q9HBH9). As to the kind of experiment: Inhibition of recombinant human N-terminal GST/C-terminal His6-tagged MNK2alpha (2 to 465 residues) expressed in Escherichia coli assessed as remaining activity at 10 uM using eIF4E as substrate incubated for 30 mins in presence of [gamma-33P]ATP by filter binding method relative to control.

In data set [14] the target is Calcium/calmodulin-dependent protein kinase kinase 2 (Homo sapiens) (UniProt Q96RR4). Briefly: Inhibition of recombinant human N-terminal GST-tagged CAMKKbeta (1 to 541 residues) expressed in Escherichia coli assessed as remaining activity at 10 uM using DGEFLRTSCGSPNYAARRR as substrate incubated for 30 mins in presence of [gamma-33P]ATP by filter binding method relative to control. The essentials: as §3

Data set [15] concerns the target Sphingosine kinase 1 (Homo sapiens) (UniProt Q9NYA1). Briefly: Inhibition of SPHK1 (unknown origin) assessed as remaining activity at 10 uM using sphingosine as substrate incubated for 30 mins in presence of ATP relative to control. An outline of the steps: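 SPHK1 assayed with 10 μM sphingosine, 10 μM ATP in 50 mM Tris/HCl pH 7.5, 150 mM NaCl, 5 mM MgCl2, 1 mM EGTA, 1 mM DTT, 30 min at room temperature. ATP remaining read by Kinase-Glo Plus luminescence after 10 min. Activity as % of control, triplicate.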

Sequence of MAP kinase-interacting serine/threonine-protein kinase 2 (Homo sapiens) (Q9HBH9 whole entry, looked up, the tested form may be a part): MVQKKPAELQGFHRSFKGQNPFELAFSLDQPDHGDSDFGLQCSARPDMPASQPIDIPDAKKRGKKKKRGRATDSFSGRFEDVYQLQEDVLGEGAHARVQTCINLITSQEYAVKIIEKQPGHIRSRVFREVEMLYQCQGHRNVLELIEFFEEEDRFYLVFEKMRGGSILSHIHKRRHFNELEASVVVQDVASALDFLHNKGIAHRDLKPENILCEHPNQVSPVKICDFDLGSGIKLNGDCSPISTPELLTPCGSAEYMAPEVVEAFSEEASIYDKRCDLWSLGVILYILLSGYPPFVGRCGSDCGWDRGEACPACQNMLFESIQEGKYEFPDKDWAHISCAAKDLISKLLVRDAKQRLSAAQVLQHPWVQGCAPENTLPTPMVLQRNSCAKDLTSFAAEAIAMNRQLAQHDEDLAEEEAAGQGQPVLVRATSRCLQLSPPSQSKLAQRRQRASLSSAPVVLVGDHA
Sequence of Serine/threonine-protein kinase 3 (Homo sapiens) (Q13188 whole entry, the tested form may be a part): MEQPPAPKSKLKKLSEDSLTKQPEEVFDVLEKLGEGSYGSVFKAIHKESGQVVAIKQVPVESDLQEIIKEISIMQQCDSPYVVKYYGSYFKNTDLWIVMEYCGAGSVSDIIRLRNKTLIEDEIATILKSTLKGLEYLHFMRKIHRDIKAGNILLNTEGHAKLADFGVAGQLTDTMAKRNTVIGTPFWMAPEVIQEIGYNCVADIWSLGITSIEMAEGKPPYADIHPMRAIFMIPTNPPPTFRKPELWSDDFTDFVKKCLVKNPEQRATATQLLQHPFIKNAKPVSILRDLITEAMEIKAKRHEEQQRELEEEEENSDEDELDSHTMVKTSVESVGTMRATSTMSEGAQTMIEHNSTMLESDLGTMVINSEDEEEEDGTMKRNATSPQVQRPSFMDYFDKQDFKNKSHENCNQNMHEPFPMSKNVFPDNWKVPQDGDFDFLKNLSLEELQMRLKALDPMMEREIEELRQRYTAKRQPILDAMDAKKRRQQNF
Sequence of MAP kinase-interacting serine/threonine-protein kinase 1 (Homo sapiens) (Q9BUB5 whole entry, looked up, the tested form may be a part): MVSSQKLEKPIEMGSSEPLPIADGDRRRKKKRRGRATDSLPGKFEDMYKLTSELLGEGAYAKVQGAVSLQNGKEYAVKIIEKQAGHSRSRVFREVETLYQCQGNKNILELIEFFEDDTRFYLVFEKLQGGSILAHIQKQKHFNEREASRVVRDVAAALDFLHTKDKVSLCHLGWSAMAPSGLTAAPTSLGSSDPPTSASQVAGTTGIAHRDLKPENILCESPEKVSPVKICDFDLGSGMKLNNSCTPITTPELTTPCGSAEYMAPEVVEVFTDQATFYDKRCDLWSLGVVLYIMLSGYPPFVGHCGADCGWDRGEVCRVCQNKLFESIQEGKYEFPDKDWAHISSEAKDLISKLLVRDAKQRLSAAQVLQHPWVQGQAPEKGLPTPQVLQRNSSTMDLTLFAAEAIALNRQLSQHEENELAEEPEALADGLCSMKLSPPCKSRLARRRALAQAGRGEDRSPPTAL
Sequence of Mitogen-activated protein kinase 14 (Homo sapiens) (Q16539 whole entry, the tested form may be a part): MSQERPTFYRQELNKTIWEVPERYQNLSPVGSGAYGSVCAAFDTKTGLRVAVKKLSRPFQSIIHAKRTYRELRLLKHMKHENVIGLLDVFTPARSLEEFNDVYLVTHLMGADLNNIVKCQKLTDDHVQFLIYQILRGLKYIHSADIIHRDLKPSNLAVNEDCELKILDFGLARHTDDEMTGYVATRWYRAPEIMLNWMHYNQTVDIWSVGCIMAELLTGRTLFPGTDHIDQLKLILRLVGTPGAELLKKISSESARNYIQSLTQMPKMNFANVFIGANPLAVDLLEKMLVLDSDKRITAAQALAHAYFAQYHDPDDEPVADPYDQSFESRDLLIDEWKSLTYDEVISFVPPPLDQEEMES
Sequence of Calcium/calmodulin-dependent protein kinase kinase 2 (Homo sapiens) (Q96RR4 2-588 limits assumed): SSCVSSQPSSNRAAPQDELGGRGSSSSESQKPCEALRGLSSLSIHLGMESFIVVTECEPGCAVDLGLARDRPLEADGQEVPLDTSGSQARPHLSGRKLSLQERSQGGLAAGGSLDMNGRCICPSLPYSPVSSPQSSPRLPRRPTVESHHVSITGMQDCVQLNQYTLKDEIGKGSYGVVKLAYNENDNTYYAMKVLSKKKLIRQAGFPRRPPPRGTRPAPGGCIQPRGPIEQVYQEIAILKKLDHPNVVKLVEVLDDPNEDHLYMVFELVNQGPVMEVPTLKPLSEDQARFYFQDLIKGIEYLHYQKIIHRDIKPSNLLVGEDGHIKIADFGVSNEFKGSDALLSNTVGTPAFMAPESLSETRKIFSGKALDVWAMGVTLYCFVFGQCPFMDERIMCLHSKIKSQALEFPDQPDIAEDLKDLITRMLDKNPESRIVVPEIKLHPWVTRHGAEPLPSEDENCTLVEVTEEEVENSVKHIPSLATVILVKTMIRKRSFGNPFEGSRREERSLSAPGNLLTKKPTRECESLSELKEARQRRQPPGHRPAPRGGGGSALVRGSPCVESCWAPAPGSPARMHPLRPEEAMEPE
Sequence of Sphingosine kinase 1 (Homo sapiens) (Q9NYA1 whole entry): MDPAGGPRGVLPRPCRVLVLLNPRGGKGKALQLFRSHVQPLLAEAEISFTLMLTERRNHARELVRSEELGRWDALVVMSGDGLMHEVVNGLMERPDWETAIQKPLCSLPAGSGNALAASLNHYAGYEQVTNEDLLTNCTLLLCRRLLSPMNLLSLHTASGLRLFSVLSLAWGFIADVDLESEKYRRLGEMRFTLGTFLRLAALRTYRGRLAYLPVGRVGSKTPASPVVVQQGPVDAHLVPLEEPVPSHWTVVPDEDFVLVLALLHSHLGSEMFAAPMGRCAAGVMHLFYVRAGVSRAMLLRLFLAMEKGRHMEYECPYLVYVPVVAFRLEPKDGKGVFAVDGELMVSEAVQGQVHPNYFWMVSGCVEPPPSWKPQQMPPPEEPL
Sequence of MAP kinase-activated protein kinase 5 (Homo sapiens) (Q8IW41 whole entry, the tested form may be a part): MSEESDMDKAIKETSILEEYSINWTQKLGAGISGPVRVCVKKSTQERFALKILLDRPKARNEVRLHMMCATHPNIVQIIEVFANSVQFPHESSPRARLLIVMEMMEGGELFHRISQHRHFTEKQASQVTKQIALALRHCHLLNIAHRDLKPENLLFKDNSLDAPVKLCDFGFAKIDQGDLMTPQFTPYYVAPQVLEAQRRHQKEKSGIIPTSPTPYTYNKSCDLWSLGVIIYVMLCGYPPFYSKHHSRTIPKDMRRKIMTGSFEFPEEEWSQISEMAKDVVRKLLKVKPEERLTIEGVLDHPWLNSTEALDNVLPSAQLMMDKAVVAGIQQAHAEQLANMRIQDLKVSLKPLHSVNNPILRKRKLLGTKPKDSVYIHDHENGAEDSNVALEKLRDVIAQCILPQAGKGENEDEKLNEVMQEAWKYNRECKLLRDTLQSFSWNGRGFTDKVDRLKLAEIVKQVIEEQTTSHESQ
Sequence of Ribosomal protein S6 kinase beta-1 (Homo sapiens), P23443 [T412E] (P23443 whole entry T412E, looked up, the tested form may be a part): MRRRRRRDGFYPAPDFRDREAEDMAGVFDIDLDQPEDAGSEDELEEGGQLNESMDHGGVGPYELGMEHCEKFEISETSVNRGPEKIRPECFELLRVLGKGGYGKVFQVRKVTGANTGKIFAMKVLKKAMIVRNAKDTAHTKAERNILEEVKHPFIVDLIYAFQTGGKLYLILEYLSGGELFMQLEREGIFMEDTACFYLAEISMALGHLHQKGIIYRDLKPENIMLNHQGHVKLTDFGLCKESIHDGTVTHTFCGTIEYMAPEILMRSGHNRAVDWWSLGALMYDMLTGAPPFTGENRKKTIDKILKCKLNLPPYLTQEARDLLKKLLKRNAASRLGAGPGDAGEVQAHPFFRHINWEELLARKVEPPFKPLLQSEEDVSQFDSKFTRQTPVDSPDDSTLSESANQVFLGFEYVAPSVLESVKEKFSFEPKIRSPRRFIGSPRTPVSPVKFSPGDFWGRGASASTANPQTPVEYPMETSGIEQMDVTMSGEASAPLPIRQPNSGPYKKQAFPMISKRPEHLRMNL
Sequence of Tyrosine-protein kinase Yes (Homo sapiens) (P07947 2-543 limits assumed): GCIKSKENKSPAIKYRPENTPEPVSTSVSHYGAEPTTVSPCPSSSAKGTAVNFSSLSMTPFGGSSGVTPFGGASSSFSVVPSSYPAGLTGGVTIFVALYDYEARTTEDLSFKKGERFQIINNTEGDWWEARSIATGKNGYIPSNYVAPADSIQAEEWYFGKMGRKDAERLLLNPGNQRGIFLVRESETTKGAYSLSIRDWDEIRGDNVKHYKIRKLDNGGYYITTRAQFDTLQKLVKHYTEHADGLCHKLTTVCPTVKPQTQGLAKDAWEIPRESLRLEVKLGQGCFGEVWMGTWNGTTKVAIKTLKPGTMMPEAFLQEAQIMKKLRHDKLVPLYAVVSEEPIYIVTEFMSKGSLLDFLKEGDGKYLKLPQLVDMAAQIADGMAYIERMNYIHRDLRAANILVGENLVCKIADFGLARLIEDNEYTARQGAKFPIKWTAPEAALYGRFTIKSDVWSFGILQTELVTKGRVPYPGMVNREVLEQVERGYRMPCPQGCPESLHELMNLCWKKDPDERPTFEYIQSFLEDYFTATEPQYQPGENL
Sequence of Serine/threonine-protein kinase pim-2 (Homo sapiens) (Q9P1W9 whole entry, looked up, the tested form may be a part): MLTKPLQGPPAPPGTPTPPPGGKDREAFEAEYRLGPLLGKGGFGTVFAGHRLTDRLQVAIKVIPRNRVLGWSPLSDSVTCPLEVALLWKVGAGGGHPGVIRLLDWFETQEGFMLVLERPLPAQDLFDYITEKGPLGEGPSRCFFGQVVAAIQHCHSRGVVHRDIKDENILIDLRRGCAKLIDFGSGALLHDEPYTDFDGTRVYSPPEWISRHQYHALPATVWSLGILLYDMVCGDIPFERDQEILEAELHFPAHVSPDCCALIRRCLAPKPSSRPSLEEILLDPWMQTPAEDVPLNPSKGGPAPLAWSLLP

With `COc1ccc(-c2ccc3c(N4CCOCC4)nc(N4C[C@@H](C)O[C@@H](C)C4)nc3n2)cc1CO` [Ku-0063794], the Activity is 89% in data set [1]; 98% in data set [2]; 96% in data set [3]; 87% in [4]; 75% in data set [5]; 90% in data set [6]. Also, the Activity in [7] worked out at 86%; in data set [8], 81%; in [9] it was 46.9%; in [10] it was 67%; in data set [11], 94%; in data set [12] it was 36.5%. Moreover, the Activity in [13] was 92%; in [14], 94%; in [15], 99%.
